Reference: ChEMBL document CHEMBL4765357, “Development of small-molecule inhibitors of fatty acyl-AMP and fatty acyl-CoA ligases in Mycobacterium tuberculosis” (Eur J Med Chem, 2020)
Converted amounts (≈) assume the structure as drawn.

Experiments:
[1] = target: T1, Long-chain-fatty-acid--AMP ligase FadD28 (Mycobacterium tuberculosis, UniProt P9WQ59); experiment: Inhibition of Mycobacterium tuberculosis H37Rv FAAL28 Spectra expressed in Escherichia coli BL21(DE3) cells assessed as cleavage of MEsG by spectroscopic analysis; settings: read-out: Ki(app)
T1 sequence (P9WQ59 whole entry): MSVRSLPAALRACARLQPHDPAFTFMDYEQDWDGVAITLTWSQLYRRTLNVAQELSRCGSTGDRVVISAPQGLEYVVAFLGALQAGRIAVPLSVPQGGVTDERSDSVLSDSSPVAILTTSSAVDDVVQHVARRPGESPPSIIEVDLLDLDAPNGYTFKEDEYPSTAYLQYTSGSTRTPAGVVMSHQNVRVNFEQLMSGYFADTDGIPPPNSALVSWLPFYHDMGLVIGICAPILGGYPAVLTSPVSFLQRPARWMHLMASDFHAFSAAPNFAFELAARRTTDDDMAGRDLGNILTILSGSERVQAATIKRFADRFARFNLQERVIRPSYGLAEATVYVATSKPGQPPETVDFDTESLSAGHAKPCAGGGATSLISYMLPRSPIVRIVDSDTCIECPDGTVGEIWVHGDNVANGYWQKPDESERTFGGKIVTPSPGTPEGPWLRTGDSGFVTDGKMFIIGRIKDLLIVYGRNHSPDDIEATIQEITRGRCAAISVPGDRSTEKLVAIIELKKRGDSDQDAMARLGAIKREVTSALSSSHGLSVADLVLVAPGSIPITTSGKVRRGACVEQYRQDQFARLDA
How it was run: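 Coupled continuous assay with pyrophosphatase (0.04 U) and nucleoside phosphorylase (0.1 U), using 0.45 μM FAAL28 and 33 μM tetradecanoic acid. Buffer was 50 mM Tris·HCl pH 8.0 with 2.5 mM ATP, 5 mM MgCl₂, 0.5 mM DTT, 150 mM hydroxylamine and 0.2 mM MesG. Apparent Ki came from a Morrison equation fit.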

Vero = experiment: Cytotoxicity against African green monkey Vero cells assessed as reduction in cell viability after 72 hrs by MTT assay; type: cell-based; settings: Chlorocebus sabaeus
How it was run: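 Vero cells were seeded at (2.5–5.0) × 10⁴ per well in MEM with 5% FBS and penicillin/streptomycin. Compounds were added from 20 mM DMSO stocks to a final 100 μM. Controls were 0.5% and 50% DMSO, all in triplicate. After 72 h at 37 °C in 5% CO₂, cells got 1 mg/mL MTT for 3 h. Formazan was dissolved in isopropanol and read at 570/650 nm, with viability expressed relative to DMSO control.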

[2] = test system: Mycobacterium tuberculosis; experiment: Antimycobacterial activity against Mycobacterium tuberculosis H37Rv ATCC 27294 assessed as inhibition of bacterial growth under GAST medium condition after 7 to 14 days by broth microdilution method; type: functional; settings: time 7-14 day
How it was run: (§1)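 Mtb H37Rv ATCC 27294 by broth microdilution in GAST or 7H9 base with 5 g/L BSA fraction V, 0.8 g/L NaCl and 0.05% tyloxapol. Carbon source was 20 mM glycerol/10 mM glucose or 0.05 mM sodium palmitate. Compounds came from DMSO stocks with DMSO-only controls. Inoculum was 10⁴-10⁵ cells; growth was read at 7 and 14 days. MIC is the concentration giving >99% growth inhibition; runs were in triplicate.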

[3] = test system: Mycobacterium tuberculosis; experiment: Antimycobacterial activity against Mycobacterium tuberculosis H37Rv ATCC 27294 assessed as inhibition of bacterial growth under 7H9 medium condition after 7 to 14 days in presence of palmitate by broth microdilution method; type: functional; settings: time 7-14 day; how it was run: as §1
[4] = target: T2, Medium/long-chain-fatty-acid--CoA/3-oxocholest-4-en-26-oate--CoA ligase (Mycobacterium tuberculosis, UniProt P9WQ51); experiment: Inhibition of Mycobacterium tuberculosis H37Rv FACL19 Spectra expressed in Escherichia coli BL21(DE3) cells assessed as cleavage of MEsG by spectroscopic analysis; settings: read-out: Ki(app)
T2 sequence (P9WQ51 whole entry): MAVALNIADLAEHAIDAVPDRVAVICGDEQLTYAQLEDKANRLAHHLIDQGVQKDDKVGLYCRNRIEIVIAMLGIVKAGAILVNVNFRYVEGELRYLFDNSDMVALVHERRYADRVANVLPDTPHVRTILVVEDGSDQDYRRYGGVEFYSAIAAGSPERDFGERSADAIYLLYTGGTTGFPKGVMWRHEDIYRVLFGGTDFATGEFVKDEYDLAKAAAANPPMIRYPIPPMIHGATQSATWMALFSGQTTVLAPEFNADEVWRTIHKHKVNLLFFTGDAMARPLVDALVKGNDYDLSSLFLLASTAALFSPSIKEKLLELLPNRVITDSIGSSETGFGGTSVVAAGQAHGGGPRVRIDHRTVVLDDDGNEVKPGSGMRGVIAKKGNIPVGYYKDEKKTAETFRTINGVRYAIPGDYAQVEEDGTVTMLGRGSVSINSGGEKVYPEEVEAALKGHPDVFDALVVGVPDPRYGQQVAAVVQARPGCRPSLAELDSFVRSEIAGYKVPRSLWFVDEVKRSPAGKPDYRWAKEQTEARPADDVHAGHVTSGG
How it was run: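 FACL19 (0.167 μM) with 250 μM dodecanoic acid in a coupled MesG assay with pyrophosphatase and nucleoside phosphorylase. Buffer was 50 mM Tris·HCl pH 8.0 with 2.5 mM ATP, 5 mM MgCl₂, 0.5 mM DTT and 150 mM hydroxylamine. Apparent Ki came from a Morrison tight-binding fit.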

[5] = test system: Mycobacterium tuberculosis; experiment: Antimycobacterial activity against Mycobacterium tuberculosis H37Rv ATCC 27294 assessed as inhibition of bacterial growth under 7H9 medium condition after 7 to 14 days by broth microdilution method; type: functional; settings: time 7-14 day; how it was run: as §1

| SMILES | Ki [1] [µM] | IC50 (Vero) [µM] | MIC [2] [µM] | MIC [3] [µM] | Ki [4] [µM] | MIC [5] [µM] |
| --- | --- | --- | --- | --- | --- | --- |
| CCCCCCCCC[C@@H]1C[C@@H]1C(=O)NS(=O)(=O)OC[C@H]1O[C@@H](n2cnc3c(N)ncnc32)[C@H](O)[C@@H]1O | 69.8 | 6.1 | 50 (≈ 27 µg/mL) | > 100 | > 100 | > 100 |
| CCCCCCCCCCCCCC(=O)NS(=O)(=O)OC[C@H]1O[C@@H](n2cnc3c(N)ncnc32)[C@H](O)[C@@H]1O | 1.4 | 0.9 | 0.39 (≈ 0.217 µg/mL) | 100 | 10 | 50 (≈ 27.8 µg/mL) |
| Nc1ncnc2c1ncn2[C@@H]1O[C@H](COS(=O)(=O)NC(=O)CCCCCCCCCCOc2cccc(Cl)c2)[C@@H](O)[C@H]1O | 0.5 |  | 25 (≈ 16 µg/mL) |  | 26.4 |  |
| Nc1ncnc2c1ncn2[C@@H]1O[C@H](COS(=O)(=O)NC(=O)CCCCCCCCCCOc2cccc(C(F)(F)F)c2)[C@@H](O)[C@H]1O | 4.4 |  | 25 (≈ 16.9 µg/mL) |  | 13.5 |  |
| CCCCOCCOCCOCC(=O)NS(=O)(=O)OC[C@H]1O[C@@H](n2cnc3c(N)ncnc32)[C@H](O)[C@@H]1O | > 100 | 16 | 6.25 (≈ 3.43 µg/mL) | > 100 | > 100 | > 100 |
| Nc1ncnc2c1ncn2[C@@H]1O[C@H](COS(=O)(=O)NC(=O)CCCCCCCCCCOc2ccc(Cl)cc2)[C@@H](O)[C@H]1O | 2.2 |  | 6.25 (≈ 4.01 µg/mL) |  | 13.7 |  |
| Nc1ncnc2c1ncn2[C@@H]1O[C@H](CNS(=O)(=O)OCCCCCCCCCCCOc2ccccc2)[C@@H](O)[C@H]1O | > 100 |  | > 50 |  | > 100 |  |
| C=CCCCCCCCCC(=O)NS(=O)(=O)OC[C@H]1O[C@@H](n2cnc3c(N)ncnc32)[C@H](O)[C@@H]1O | > 100 | 11.6 | 0.39 (≈ 0.2 µg/mL) | 25 | > 100 | 25 (≈ 12.8 µg/mL) |
| CCCCCCCCCCCCCCCCCCCC(=O)NS(=O)(=O)OC[C@H]1O[C@@H](n2cnc3c(N)ncnc32)[C@H](O)[C@@H]1O |  | 0.1 | > 100 | > 100 |  | > 100 |
| COc1cccc(OCCCCCCCCCCC(=O)NS(=O)(=O)OC[C@H]2O[C@@H](n3cnc4c(N)ncnc43)[C@H](O)[C@@H]2O)c1 | 1.7 |  | 25 (≈ 15.9 µg/mL) |  | > 100 |  |
| COc1ccccc1OCCCCCCCCCCC(=O)NS(=O)(=O)OC[C@H]1O[C@@H](n2cnc3c(N)ncnc32)[C@H](O)[C@@H]1O | > 100 |  | > 50 |  | > 100 |  |
| Nc1ncnc2c1ncn2[C@@H]1O[C@H](COS(=O)(=O)NC(=O)CCCCCCCCCCSc2ccccc2)[C@@H](O)[C@H]1O | 6.3 |  | > 50 |  | 41.6 |  |
| C#CCCCCCCCCC(=O)NS(=O)(=O)OC[C@H]1O[C@@H](n2cnc3c(N)ncnc32)[C@H](O)[C@@H]1O | > 100 | 9.7 | 1.56 (≈ 0.796 µg/mL) | 50 | > 100 | 50 (≈ 25.5 µg/mL) |
| Nc1ncnc2c1ncn2[C@@H]1O[C@H](COS(=O)(=O)NC(=O)CCCCCCCCCCOc2ccccc2)[C@@H](O)[C@H]1O | 0.71 | 2 | 3.13 (≈ 1.9 µg/mL) | 50 | > 100 | 50 (≈ 30.3 µg/mL) |
| CCCCCCCCCC(=O)NS(=O)(=O)OC[C@H]1O[C@@H](n2cnc3c(N)ncnc32)[C@H](O)[C@@H]1O | 88 | 10.1 | 1.56 (≈ 0.781 µg/mL) | > 100 | > 100 | 100 (≈ 50.1 µg/mL) |
| CCCCCCCCCCCCCCCC(=O)NS(=O)(=O)OC[C@H]1O[C@@H](n2cnc3c(N)ncnc32)[C@H](O)[C@@H]1O | 1 | 0.3 | 6.25 (≈ 3.65 µg/mL) | > 100 |  | 100 (≈ 58.5 µg/mL) |

| SMILES | Ki [1] [µM] | IC50 (Vero) [µM] | MIC [2] [µM] | MIC [3] [µM] | Ki [4] [µM] | MIC [5] [µM] |
| --- | --- | --- | --- | --- | --- | --- |
| COc1ccc(OCCCCCCCCCCC(=O)NS(=O)(=O)OC[C@H]2O[C@@H](n3cnc4c(N)ncnc43)[C@H](O)[C@@H]2O)cc1 | 6.6 |  | > 50 |  | > 100 |  |
| Nc1ncnc2c1ncn2[C@@H]1O[C@H](COS(=O)(=O)NC(=O)CCCCCCCCCCOc2cccc(F)c2)[C@@H](O)[C@H]1O | 1.6 |  | 25 (≈ 15.6 µg/mL) |  | 7.3 |  |
| Nc1ncnc2c1ncn2[C@@H]1O[C@H](COS(=O)(=O)NC(=O)CCCCCCCCCCOc2ccc3ccccc3c2)[C@@H](O)[C@H]1O | 1.88 |  | > 50 |  | 20.4 |  |
| Nc1ncnc2c1ncn2[C@@H]1O[C@H](COS(=O)(=O)NC(=O)CCCCCCCCCCOc2cccc3ccccc23)[C@@H](O)[C@H]1O | 25.2 |  | > 50 |  | 9.64 |  |
| Nc1ncnc2c1ncn2[C@@H]1O[C@H](COS(=O)(=O)NC(=O)CCCCCCCCCCOc2ccccc2Cl)[C@@H](O)[C@H]1O | 3.6 |  | > 50 |  | > 100 |  |
| Nc1ncnc2c1ncn2[C@@H]1O[C@H](COS(=O)(=O)NC(=O)CCCCCCCCCCOc2ccc(C(F)(F)F)cc2)[C@@H](O)[C@H]1O | 15.6 |  | 25 (≈ 16.9 µg/mL) |  | 34.4 |  |
| Nc1ncnc2c1ncn2[C@@H]1O[C@H](CNS(=O)(=O)NC(=O)CCCCCCCCCCOc2ccccc2)[C@@H](O)[C@H]1O | 3.1 |  | 1.56 (≈ 0.945 µg/mL) |  | > 100 |  |
| Nc1ncnc2c1ncn2[C@@H]1O[C@H](COS(=O)(=O)NCCCCCCCCCCCOc2ccccc2)[C@@H](O)[C@H]1O | > 100 |  | > 50 |  | > 100 |  |
| Nc1ncnc2c1ncn2[C@@H]1O[C@H](COS(=O)(=O)NC(=O)CCCCCCCCCCCOc2ccccc2)[C@@H](O)[C@H]1O | 2.6 |  | 12.5 (≈ 7.76 µg/mL) |  | > 100 |  |
| Nc1ncnc2c1ncn2[C@@H]1O[C@H](COS(=O)(=O)NC(=O)CCCCCCCCCCNc2ccccc2)[C@@H](O)[C@H]1O | 7.3 |  | 12.5 (≈ 7.57 µg/mL) |  | 63.4 |  |
| Nc1ncnc2c1ncn2[C@@H]1O[C@H](COS(=O)(=O)NC(=O)CCCCCCCCCOc2ccccc2)[C@@H](O)[C@H]1O | 6.7 |  | 50 (≈ 29.6 µg/mL) |  | > 100 |  |
| Nc1ncnc2c1ncn2[C@@H]1O[C@H](COS(=O)(=O)NC(=O)CCCCCCCCCCOc2ccc(F)cc2)[C@@H](O)[C@H]1O | 0.3 |  | 12.5 (≈ 7.81 µg/mL) |  | 11.4 |  |
| Nc1ncnc2c1ncn2[C@@H]1O[C@H](COS(=O)(=O)NC(=O)CCCCCCCCCCOc2ccc(Br)cc2)[C@@H](O)[C@H]1O | 4 |  | > 50 |  | 10.4 |  |
| Nc1ncnc2c1ncn2[C@@H]1O[C@H](COS(=O)(=O)NC(=O)CCCCCCCCCCOc2ccccc2F)[C@@H](O)[C@H]1O | 1.5 |  | > 50 |  | > 100 |  |
| Nc1ncnc2c1ncn2[C@@H]1O[C@H](COS(=O)(=O)NC(=O)CCCCCCCCCCOc2ccccc2C(F)(F)F)[C@@H](O)[C@H]1O | 1.3 |  | > 50 |  | 28.5 |  |
